Compound activity as filed in PubChem BioAssay.
HEK293 NFkB inh: inhibitors of PMA/ionomycin-induced NF-kB reporter, primary screen, antigen receptor NF-kB inhibitor project, cell-based, HEK-293 luciferase reporter, luminescence; HEK-293 NF-kB luciferase reporter; inhibition, % at 3 µM; actives 0.21% (n = 62,000);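 active = inhibition above the mean of all tested compounds plus 3 SD, cut at about 40% in these data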
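Signal: luciferase luminescence; Material: HEK-293 cells with stable firefly luciferase reporter driven by four HIV NF-kB elements; Probe or stimulus: PMA with ionomycin; Replication: tested once; Times: 1 h compound pretreatment, then 16 h stimulation at 37 °C, 5% CO2; Benchmarks: DMSO and 10 µM reference inhibitor; Evaluation: per-plate % inhibition versus controls.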
mHtt clearance: clearance of mutant huntingtin inclusions, primary screen, imaging, HeLa Exon1htt(103Q)mCFP, confocal imaging | aggregate imaging; zero = plate's median compound well | inhibition, % at 1.5 µM | actives 0.42% (n = 47,000) | AID 853, 2007;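 active = inhibition of aggregate fluorescence above about 70%, also judged a hit by eye on the cell image, limit read from the data, passing the limit was not always enough; inconclusive = no rule stated for this call; inactive = not judged a hit on image review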;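 also: cells exposed to compound for three days before fixation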
M1 ag: M1 muscarinic receptor agonists, primary screen, CHO-M1 cells, Fluo-4 calcium, agonist mode; actives 3% (n = 64,000); AID 626, 2007; Muscarinic acetylcholine receptor M1; B-score at 10 µM; Fluo-4 calcium fluorescence; active compounds read high;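 active = fluorescence rise, raw or as B-score row- and column-corrected plate score, outside the 99.7% band of its plate's samples, either direction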
M1 antagonist: antagonists of rat M1 muscarinic receptor; Muscarinic acetylcholine receptor M1 (Rattus norvegicus), P08482; CHO-M1 cells, Fluo-4 calcium, ACh EC80 antagonist mode; active compounds read low; B-score at 10 µM; actives 3.4% (n = 64,000);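 active = calcium fluorescence response, raw or row-and-column corrected B-score, differing from the plate sample mean either way at a set confidence level, mostly lower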
Target sequence (P08482 whole entry, looked up): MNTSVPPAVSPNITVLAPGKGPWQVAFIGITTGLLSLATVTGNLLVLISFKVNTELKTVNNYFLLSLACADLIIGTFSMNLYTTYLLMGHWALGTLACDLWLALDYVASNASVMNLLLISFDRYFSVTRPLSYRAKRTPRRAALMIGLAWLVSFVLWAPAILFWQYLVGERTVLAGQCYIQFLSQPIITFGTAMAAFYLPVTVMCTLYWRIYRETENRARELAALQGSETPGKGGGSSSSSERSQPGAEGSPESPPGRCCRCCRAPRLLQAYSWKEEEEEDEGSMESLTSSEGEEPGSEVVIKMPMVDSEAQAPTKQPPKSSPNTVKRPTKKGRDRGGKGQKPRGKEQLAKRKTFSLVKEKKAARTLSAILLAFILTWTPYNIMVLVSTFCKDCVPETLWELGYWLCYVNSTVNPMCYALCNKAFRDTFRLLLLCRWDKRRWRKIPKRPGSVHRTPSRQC
D1 allo mod: D1 CRE-luciferase signal change, two-sided – cell-based, HEK293 D1, dopamine EC30, D1 allosteric modulator project, primary screen; D(1A) dopamine receptor (Homo sapiens), P21728; actives 5.9% (n = 58,000); B-score at 10 µM; dopamine EC30 potentiation; actives deviate in either direction;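 active = luminescence count or its row- and column-corrected plate score outside the 99.7% band of the plate's sample wells, on either side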
Jurkat viability: cytotoxicity toward Jurkat T cells, primary screen, cytotoxicity control, cell-based, Jurkat E6.1, 60K MLSMR library. Jurkat E6.1 viability, ATP luminescence, 48 h. inhibition, % at 4 µM. actives 1.2% (n = 56,000);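 active = inhibition above the mean inhibition of all tested compounds plus 3 SD, cut at about 28% in these data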
M1 antag conf: rat M1 muscarinic receptor antagonists, confirmation, CHO cells, Fluo-4 calcium, duplicate; shares compounds with M1 antagonist; AID 677, 2007; ACh EC80 antagonism; active compounds read low; calcium response (max-min fluorescence) at 10 µM; actives 43% (n = 1,700);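 active = calcium response below the same-plate mean of wells given acetylcholine alone at its 80%-effect dose, minus 3 SD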
mGluR4 antag: human mGluR4 response to M1 antagonist hits, M1 allosteric modulator project, cell-based, antagonist mode, secondary assay 1. AID 678, 2007. CHO-mGluR4 calcium flux, Fluo-4 fluorescence, glutamate EC80; active compounds read low. actives 0.9% (n = 1,700). shares compounds with M1 antagonist. fluorescence response (max-min) at 10 µM;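 active = fluorescence response below the plate's average for near-maximal glutamate wells, less 3 SD of those wells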;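 also: raw unnormalized fluorescence span taken in the window right after glutamate addition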
Hits are given with their value; 0 = inactive; ? = inconclusive; - = not tested or not shown. Most compounds without a hit are left out; they make up all but 9.5% or so of the library.

SMILES	HEK293 NFkB inh	mHtt clearance	M1 ag	M1 antagonist	D1 allo mod	Jurkat viability	M1 antag conf	mGluR4 antag
COC(=O)CCCCCNc1ccc(C(=O)OC)cc1N	0	0	0	0	0	0	-	-
COc1ccc(OC)c(S(=O)(=O)NCCC2=CCCCC2)c1	0	-	0	-2.7	0	0	441	0
Cc1ccc(S(=O)(=O)Nc2nsc(N)n2)cc1	0	-	0	-2.9	0	0	0	0
CC(=O)c1cccc(NC2c3ccccc3C(=O)N2Cc2ccc3c(c2)OCO3)c1 (stereo unspecified)	0	-	0	-3	0	0	0	0
CC1CCCN(CC(=O)Nc2ccc(S(=O)(=O)N3CCCCCC3)cc2)C1 (stereo unspecified)	0	0	0	-2.1	0	0	375	0
Clc1ccccc1OCCCCN1CCCC1	0	0	0	-1.7	0	0	0	0
CC(C)(C)c1ccccc1OCCN1CCCC1	0	0	0	-11	0	0	176	0
Cc1ccc(-n2nnc3c(SCC(=O)NCC4CCCO4)ncnc32)cc1 (stereo unspecified)	0	0	0	-2.4	-	-	0	0
Cc1ccc(-n2nnnc2SCC(=O)Nc2ccc3c(c2)COC3=O)cc1C	0	0	0	0	0	0	-	-
CC1(C)CC(N2CCC(=O)N(C3CC(C)(C)NC(C)(C)C3)C2)CC(C)(C)N1	0	-	0	-3.2	0	0	0	0
O=C(C1CCCN(S(=O)(=O)c2cccc3cccnc23)C1)N1CCN(c2ccccc2F)CC1 (stereo unspecified)	0	0	0	0	0	0	-	-
O=C(CCCN1CCC(c2ccccc2)C1)c1ccc2c(c1)OCCO2 (stereo unspecified)	0	0	0	-8.8	0	0	251	0
CCN(CC)c1nc(OC)nc(-n2nnc(C(C)=O)c2C)n1	-	0	-	-	-	-	-	-
O=P(c1ccccc1)(c1ccccc1)C(c1ccco1)N1CCOCC1 (stereo unspecified)	0	0	0	0	-	0	-	-
CCOc1ccc(C(=O)CCN2CCCCCC2)cc1	0	-	0	-2.5	0	0	0	0
CCOC(=O)c1[nH]c2ccccc2c1NC(C)=O	0	-	0	0	0	0	-	-
O=C(NCCN1CCOCC1)C1CCN(c2nc3ccccc3o2)CC1	0	-	0	-2.2	0	0	458	0
COC(=O)c1sccc1NC(=O)c1ccc(Cl)s1	0	0	0	0	0	0	-	-
O=C(CCN1CCOCC1)c1ccc2c(c1)OCCO2	-	0	-	-	-	-	-	-
CCN(CC)CCOc1ncnc2c1oc1ccccc12	0	-	0	-1.6	0	0	584	0
CCC(CC)COC(=O)C(C#N)c1nc2ccccc2nc1N1CCN(CC)CC1 (stereo unspecified)	0	0	0	0	0	0	-	-
COc1ccccc1Nc1nc(C2(C)CCC(=O)O2)cs1 (stereo unspecified)	0	-	0	0	0	0	-	-
O=S(=O)(c1ccc2ccccc2c1)N1CCC(c2nc(-c3ccncc3)no2)CC1	-	0	-	-	-	-	-	-
CCOC(=O)N1CCC(NC(=O)c2cnc3n(c2=O)CCS3)CC1	0	-	0	0	-	0	-	-
CCC(c1ccccc1)c1nc(-c2ccccn2)no1 (stereo unspecified)	0	-	0	-6	-7.1	0	0	0
SMILES	HEK293 NFkB inh	mHtt clearance	M1 ag	M1 antagonist	D1 allo mod	Jurkat viability	M1 antag conf	mGluR4 antag
CCCCn1c(=N)n(CC(O)COc2ccccc2)c2ccccc21 (stereo unspecified)	0	0	0	-2.3	0	0	0	0
O=C(c1ccc(=O)oc1)N1CCN(C(c2ccccc2)c2ccccc2)CC1	-	0	0	-2.7	-	-	319	0
CCCOC(=O)C1=C(C)NC2=C(C(=O)CCC2)C1c1ccc(N(C)C)cc1 (stereo unspecified)	0	0	0	-8.2	-	0	248	0
c1ccc(-c2noc(-c3ccncc3)n2)nc1	0	-	0	0	0	0	-	-
CN(CC(=O)Nc1nccs1)S(=O)(=O)c1ccc(F)cc1	0	-	0	0	0	0	-	-
Cc1cc(C)nc(N2CCC(C(=O)Nc3cccc(C(F)(F)F)c3)CC2)n1	0	0	0	0	0	0	-	-
O=S(=O)(Nc1ccc(Cc2ccncc2)cc1)c1ccc(Br)cc1	-	0	-	-	-	-	-	-
CCN(CCCNC(=O)CN1C(=O)COc2ccccc21)c1cccc(C)c1	0	-	0	0	0	-	-	-
Cc1cc(N2CCN(c3ccccn3)CC2)n2c(nc3ccccc32)c1C#N	0	0	0	-2.2	0	0	0	127
COc1cc2c(=O)n(Cc3ccccc3)c(=O)n(CC(=O)C(C)(C)C)c2cc1OC	0	-	0	-2.1	0	-	0	0
COc1cc(NC(=O)c2ccc(Br)o2)c(C(=O)O)cc1OC	0	0	0	0	0	0	-	-
Cc1c(NC(=O)c2ccc(F)c(S(=O)(=O)N3CCOCC3)c2)c(=O)n(-c2ccccc2)n1C	-	0	-	-	-	-	-	-
CC(CCc1ccccc1)NC(=O)C(Cc1ccccc1)NS(=O)(=O)c1cccs1 (stereo unspecified)	-	0	-	-	-	-	-	-
CCS(=O)(=O)c1nc2ccccc2n1CC(=O)N1CCOCC1	0	?	0	-2.7	0	0	0	0
COCCOC(=O)c1[nH]c2c(c1C)C(=O)CC(c1ccccc1)C2 (stereo unspecified)	0	-	0	0	-	-	-	-
O=C(CSc1nc(-c2ccc(F)cc2)cs1)N1CCN(C(=O)c2ccco2)CC1	0	-	0	0	0	0	-	-
Cc1cc(C(=O)N2CCN(C(c3ccccc3)c3ccccc3)CC2)no1	0	0	0	-3	0	0	301	0
CSc1ccc(-c2nnn(Cc3ccc(C)cc3)n2)cc1	-	0	0	-5.4	-	-	0	0
CCOC(=O)C1=C(C)NC2=C(C(=O)CCC2)C1c1ccc(N(C)C)cc1 (stereo unspecified)	0	-	0	-4.3	0	0	350	0
CCn1c(=O)c(C(=O)Nn2c(C)nc3ccccc3c2=O)c(O)c2ccccc21	0	-	0	-14	0	0	0	0
CCCc1nnc(NC(=O)c2cccc(OC)c2)s1	0	-	0	0	0	0	-	-
